The target in assay [1] is Carbonic anhydrase 2 (Homo sapiens) (UniProt P00918). Kind of assay: Inhibition of human carbonic anhydrase 2 activity at 20 uM after 144 hrs by CO2 hydration stopped-flow assay relative to control. In a few lines: (§1)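 hCA II (10 nM) held with test compound at 20 µM (stated as 20 lM in the footnote) for 15 min to 144 h before assay. Activity then read by stopped-flow CO2 hydrase assay. Values are % of initial enzyme activity with no test compound, which is set to 100%.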

In assay [2] the target is Carbonic anhydrase 7 (Homo sapiens) (UniProt P43166). Briefly: Activation of human cytosolic carbonic anhydrase 7 preincubated for 15 mins by CO2 hydration stopped-flow assay.
Assay [3] has as its target Carbonic anhydrase 2 (Homo sapiens) (UniProt P00918). Briefly: Inhibition of human carbonic anhydrase 2 activity at 20 uM after 72 hrs by CO2 hydration stopped-flow assay relative to control. Put shortly:
as §1

The target of assay [4] is Carbonic anhydrase 12 (Homo sapiens) (UniProt O43570). Kind of assay: Binding affinity to human transmembrane carbonic anhydrase 12.
Assay [5] has as its target Carbonic anhydrase 2 (Homo sapiens) (UniProt P00918). Briefly: Activation of human carbonic anhydrase 2 activity at 20 uM after 12 hrs by CO2 hydration stopped-flow assay relative to control. In a few lines: as §1
Assay [6] shares this target. Briefly: Activation of human carbonic anhydrase 2 activity at 20 uM after 15 mins by CO2 hydration stopped-flow assay relative to control. In a few lines: as §1
Assay [7] has as its target Carbonic anhydrase 9 (Homo sapiens) (UniProt Q16790). Kind of assay: Binding affinity to human transmembrane carbonic anhydrase 9.
Assay [8] concerns the target Carbonic anhydrase 1 (Homo sapiens) (UniProt P00915). Kind of assay: Activation of human cytosolic carbonic anhydrase 1 preincubated for 15 mins by CO2 hydration stopped-flow assay.
The target is the same in assay [9]. Briefly: Binding affinity to human cytosolic carbonic anhydrase 1.
Assay [10] deals with Carbonic anhydrase 2 (Homo sapiens) (UniProt P00918). Kind of assay: Activation of human carbonic anhydrase 2 activity at 20 uM after 36 hrs by CO2 hydration stopped-flow assay relative to control. In a few lines: as §1
Assay [11] deals with Carbonic anhydrase 12 (Homo sapiens) (UniProt O43570). Briefly: Activation of human transmembrane carbonic anhydrase 12 preincubated for 15 mins by CO2 hydration stopped-flow assay.
Assay [12] concerns the target Carbonic anhydrase 14 (Homo sapiens) (UniProt Q9ULX7). Briefly: Binding affinity to human transmembrane carbonic anhydrase 14.
Assay [13] has as its target Carbonic anhydrase 2 (Homo sapiens) (UniProt P00918). Briefly: Activation of human carbonic anhydrase 2 activity at 20 uM after 1 hr by CO2 hydration stopped-flow assay relative to control. In a few lines: as §1
In assay [14] the target is Carbonic anhydrase 14 (Homo sapiens) (UniProt Q9ULX7). Briefly: Activation of human transmembrane carbonic anhydrase 14 preincubated for 15 mins by CO2 hydration stopped-flow assay.
The target of assay [15] is Carbonic anhydrase 2 (Homo sapiens) (UniProt P00918). Kind of assay: Activation of human cytosolic carbonic anhydrase 2 preincubated for 15 mins by CO2 hydration stopped-flow assay.
The target is the same in assay [16]. Kind of assay: Inhibition of human carbonic anhydrase 2 activity at 20 uM after 48 hrs by CO2 hydration stopped-flow assay relative to control. Put shortly:
as §1

For assay [17] the target is unchanged. Briefly: Activation of human carbonic anhydrase 2 activity at 20 uM after 24 hrs by CO2 hydration stopped-flow assay relative to control. In a few lines:
as §1

The target of assay [18] is Carbonic anhydrase 9 (Homo sapiens) (UniProt Q16790). Briefly: Activation of human transmembrane carbonic anhydrase 9 preincubated for 15 mins by CO2 hydration stopped-flow assay.
The target of assay [19] is Carbonic anhydrase 7 (Homo sapiens) (UniProt P43166). Briefly: Binding affinity to human cytosolic carbonic anhydrase 7.
Assay [20] addresses Carbonic anhydrase 2 (Homo sapiens) (UniProt P00918). Kind of assay: Binding affinity to human cytosolic carbonic anhydrase 2.
For assay [21] the target is unchanged. Briefly: Inhibition of human carbonic anhydrase 2 activity at 20 uM after 96 hrs by CO2 hydration stopped-flow assay relative to control. Put shortly: as §1

Usually inhibition stands for the change of the read-out against control, counted positive when it falls.

Carbonic anhydrase 12 (Homo sapiens), sequence (O43570 whole entry): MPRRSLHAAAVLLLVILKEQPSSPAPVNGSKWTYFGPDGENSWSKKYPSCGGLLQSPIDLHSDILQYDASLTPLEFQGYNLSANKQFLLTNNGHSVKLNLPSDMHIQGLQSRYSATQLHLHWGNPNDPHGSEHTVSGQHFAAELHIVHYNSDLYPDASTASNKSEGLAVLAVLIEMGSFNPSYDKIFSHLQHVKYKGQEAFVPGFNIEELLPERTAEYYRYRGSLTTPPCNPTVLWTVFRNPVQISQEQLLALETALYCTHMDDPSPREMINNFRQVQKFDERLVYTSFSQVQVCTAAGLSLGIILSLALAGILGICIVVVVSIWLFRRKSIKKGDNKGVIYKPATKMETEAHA
Carbonic anhydrase 14 (Homo sapiens), sequence (Q9ULX7 whole entry): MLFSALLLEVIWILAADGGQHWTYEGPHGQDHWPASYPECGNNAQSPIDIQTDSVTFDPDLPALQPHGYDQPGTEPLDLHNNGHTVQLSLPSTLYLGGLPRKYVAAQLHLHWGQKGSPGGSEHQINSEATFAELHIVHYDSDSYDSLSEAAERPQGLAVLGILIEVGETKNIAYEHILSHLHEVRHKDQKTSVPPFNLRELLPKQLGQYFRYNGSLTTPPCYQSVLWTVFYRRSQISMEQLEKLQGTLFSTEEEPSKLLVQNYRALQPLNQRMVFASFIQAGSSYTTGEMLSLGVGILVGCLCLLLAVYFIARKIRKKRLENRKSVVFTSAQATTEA
Carbonic anhydrase 7 (Homo sapiens), sequence (P43166 whole entry): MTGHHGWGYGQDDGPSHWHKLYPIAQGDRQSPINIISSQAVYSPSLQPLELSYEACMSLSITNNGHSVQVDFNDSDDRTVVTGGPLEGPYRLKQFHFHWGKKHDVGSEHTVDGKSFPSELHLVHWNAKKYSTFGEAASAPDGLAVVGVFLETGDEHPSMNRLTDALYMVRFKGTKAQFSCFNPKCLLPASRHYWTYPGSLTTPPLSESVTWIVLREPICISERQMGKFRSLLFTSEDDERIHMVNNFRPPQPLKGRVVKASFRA
Carbonic anhydrase 1 (Homo sapiens), sequence (P00915 2-261 limits assumed): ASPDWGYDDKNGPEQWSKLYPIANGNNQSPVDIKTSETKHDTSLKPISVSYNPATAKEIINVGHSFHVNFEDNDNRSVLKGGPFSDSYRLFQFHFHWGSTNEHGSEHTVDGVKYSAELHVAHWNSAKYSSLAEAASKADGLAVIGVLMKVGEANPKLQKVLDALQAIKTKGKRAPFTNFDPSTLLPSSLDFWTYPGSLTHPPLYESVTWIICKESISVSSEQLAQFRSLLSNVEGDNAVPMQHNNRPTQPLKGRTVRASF

As to `Cc1cc(C)[n+](CCc2c[nH]cn2)c(C)c1`, the inhibition in [1] was found to be 3%; in assay [3], 14%; in assay [16], 65%; in assay [21], 5%. Further, the Ka was determined as 7.71 µM in [2]; 3.15 µM in assay [8]; 0.96 µM in assay [11]; 0.08 µM in assay [14]; 18 µM in assay [15]; 0.76 µM in [18]. Besides, the Activity in assay [4] came to 0.08 µM; in [5], 154%; in [6], 156%; in assay [7] it was 0.08 µM; in assay [9], 3.15 µM; in [10], 147%. Moreover, the Activity in assay [12] worked out at 0.08 µM; in assay [13], 153%; in assay [17], 149%; in assay [19], 3.15 µM; in [20], 3.15 µM.

The values above are taken from ChEMBL document CHEMBL1770084, “An inhibitor-like binding mode of a carbonic anhydrase activator within the active site of isoform II” (Bioorg Med Chem Lett, 2011).
